# Experimental data from paper PMC3286832 (Nature Communications, 2011).
# Columns and labels:
# [1] = tested on: hDNMT3A–MPP8 interaction in 293T cells; assay: Co-immunoprecipitation of hDNMT3A and MPP8 in 293T cells; type: cell-based, human; settings: immunoprecipitation–western
# Procedure, shortened: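 293T cells were transfected for 48 h with Myc-hDNMT3A constructs (WT or K47R; in one setup, co-expressed with HA–GLP in GLP stable-knockdown cells). IP used 1 μg anti-Myc with protein-G agarose and three washes in IPH containing 300 or 600 mM NaCl. Western used anti-Myc/MPP8; input was 1–2%.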
# [2] = tested on: MPP8–GLP interaction in 293T cells; assay: Co-immunoprecipitation of MPP8 and GLP in 293T cells; type: cell-based, human
# Procedure, shortened: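 293T cells (parental, or MPP8 stable knockdown for the chromodomain W80A mutant) were cotransfected with Flag-MPP8 and HA-GLP (WT, K199R, K205R or K209R) for 48 h. Lysates were immunoprecipitated with 1 μg anti-HA or anti-Flag on protein-G agarose, washed with IPH containing 300 or 600 mM NaCl, and analysed by western blot. Input was 5%.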
molecule,measurement,setting,value
"MPP8 W80A: cage mutant of MPP8 chromodomain, Trp80 to alanine (protein, left off: Flag, end not stated, kept) MEQVAEGARVTAVPVSAADSTEELAEVEEGVGVVGEDNDAAARGAEAFGDSEEDGEDVFEVEKILDMKTEGGKVLYKVRAKGYTSDDDTWEPEIHLEDCKEVLLEFRKKIAENKAKAVRKDIQRLSLNNDIFEANSDSDQQSETKEDTSPKKKKKKLRQREEKSPDDLKKKKAKAGKLKDKSKPDLESSLESLVFDLRTKKRISEAKEELKESKKPKKDEVKETKELKKVKKGEIRDLKTKTREDPKENRKTKKEKFVESQVESESSVLNDSPFPEDDSEGLHSDSREEKQNTKSARERAGQDMGLEHGFEKPLDSAMSAEEDTDVRGRRKKKTPRKAEDTRENRKLENKNAFLEKKTVPKKQRNQDRSKSAAELEKLMPVSAQTPKGRRLSGEERGLWSTDSAEEDKETKRNESKEKYQKRHDSDKEEKGRKEPKGLKTLKEIRNAFDLFKLTPEEKNDVSENNRKREEIPLDFKTIDDHKTKENKQSLKERRNTRDETDTWAYIAAEGDQEVLDSVCQADENSDGRQQILSLGMDLQLEWMKLEDFQKHLDGKDENFAATDAIPSNVLRDAVKNGDYITVKVALNSNEEYNLDQEDSSGMTLVMLAAAGGQDDLLRLLITKGAKVNGRQKNGTTALIHAAEKNFLTTVAILLEAGAFVNVQQSNGETALMKACKRGNSDIVRLVIECGADCNILSKHQNSALHFAKQSNNVLVYDLLKNHLETLSRVAEETIKDYFEARLALLEPVFPIACHRLCEGPDFSTDFNYKPPQNIPEGSGILLFIFHANFLGKEVIARLCGPCSVQAVVLNDKFQLPVFLDSHFVYSFSPVAGPNKLFIRLTEAPSAKVKLLIGAYRVQLQ",interaction of hDNMT3A with MPP8 in cells,[1],abrogate binding to hDNMT3a
same,MPP8–GLP interaction in cells,[2],abrogates MPP8–GLP interaction in cells
